This is an account of results in ChEMBL document CHEMBL2417547 (J Med Chem, 2013).

Data set [1] is described as follows: Half life in human liver S9 fraction at 1 uM by LC-MS/MS analysis. Format: ADME, subcellular. An outline of the steps:
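Pooled human liver S9 fraction, 1 mg/mL, with 2 mM NADPH regenerating system, 1 mM UDPGA and 0.1 mM PAPS (phase I and II). Compound at 1 μM, 37 °C, sampled at 0, 5, 15 and 60 min. Stopped with cold acetonitrile containing internal standard. Remaining compound measured by LC-MS/MS and used to derive t1/2. Mean of more than three repeats.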

A further data set addresses T1, Cytochrome P450 2A6 (Homo sapiens, UniProt P11509).
T1 sequence (P11509 whole entry): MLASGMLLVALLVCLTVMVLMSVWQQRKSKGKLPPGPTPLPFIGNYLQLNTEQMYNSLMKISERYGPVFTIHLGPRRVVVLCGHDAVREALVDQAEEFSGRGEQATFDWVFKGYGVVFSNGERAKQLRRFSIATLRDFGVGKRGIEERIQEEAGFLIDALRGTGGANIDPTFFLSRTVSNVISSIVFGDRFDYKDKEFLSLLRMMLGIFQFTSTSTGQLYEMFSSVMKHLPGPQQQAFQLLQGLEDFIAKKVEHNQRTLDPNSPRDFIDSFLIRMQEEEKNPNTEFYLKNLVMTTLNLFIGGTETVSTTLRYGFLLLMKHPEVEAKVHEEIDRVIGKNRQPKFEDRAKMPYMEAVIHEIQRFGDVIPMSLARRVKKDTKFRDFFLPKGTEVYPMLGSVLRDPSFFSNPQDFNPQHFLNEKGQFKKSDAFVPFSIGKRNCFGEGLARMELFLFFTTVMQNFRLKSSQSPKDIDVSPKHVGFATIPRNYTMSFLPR
In words: Inhibition of CYP2A6 (unknown origin) using coumarin as substrate. Type of data set: ADME. The gist of the method: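 Commercial CYP2A6/coumarin inhibitor screening kit with coumarin as substrate at 3 μM, run per the kit instructions. IC50 determined.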

For the next data set, the species on record is Homo sapiens. In words: Selectivity factor, ratio of IC50 for human CYP11B2 to IC50 for human CYP11B1. The gist of the method: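 V79MZh hamster fibroblasts expressing human CYP11B1 or CYP11B2 were incubated with [1,2-3H]-11-deoxycorticosterone (100 nM) plus inhibitor at a range of concentrations. […] The selectivity factor is IC50(CYP11B2)/IC50(CYP11B1).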

For data set [2], the target named is T2, Cytochrome P450 11B2, mitochondrial (Homo sapiens, UniProt P19099).
T2 sequence (P19099 whole entry): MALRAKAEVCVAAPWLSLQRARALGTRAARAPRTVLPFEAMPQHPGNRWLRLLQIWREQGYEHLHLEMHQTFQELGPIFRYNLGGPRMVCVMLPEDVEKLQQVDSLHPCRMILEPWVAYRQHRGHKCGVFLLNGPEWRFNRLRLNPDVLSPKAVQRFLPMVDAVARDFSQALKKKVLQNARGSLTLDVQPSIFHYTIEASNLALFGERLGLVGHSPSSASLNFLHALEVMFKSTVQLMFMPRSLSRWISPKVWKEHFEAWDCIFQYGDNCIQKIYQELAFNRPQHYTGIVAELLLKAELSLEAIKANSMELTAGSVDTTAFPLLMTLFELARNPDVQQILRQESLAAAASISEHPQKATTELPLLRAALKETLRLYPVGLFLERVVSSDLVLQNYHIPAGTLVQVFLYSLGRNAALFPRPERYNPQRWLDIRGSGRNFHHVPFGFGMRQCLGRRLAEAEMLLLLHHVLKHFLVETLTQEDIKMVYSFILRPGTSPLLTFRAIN
The data set is described as follows: Inhibition of human CYP11B2 expressed in hamster V79MZh cells using [1,2-3H]-11-deoxycorticosterone as substrate. Format: cell-based. An outline of the steps:
(§1)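 V79MZh hamster fibroblasts expressing human CYP11B1 or CYP11B2 were incubated with [1,2-3H]-11-deoxycorticosterone (100 nM) plus inhibitor at a range of concentrations. The selectivity factor is IC50(CYP11B2)/IC50(CYP11B1).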

Data set [3] deals with T3, Cytochrome P450 11B1, mitochondrial (Homo sapiens, UniProt P15538).
T3 sequence (P15538 whole entry): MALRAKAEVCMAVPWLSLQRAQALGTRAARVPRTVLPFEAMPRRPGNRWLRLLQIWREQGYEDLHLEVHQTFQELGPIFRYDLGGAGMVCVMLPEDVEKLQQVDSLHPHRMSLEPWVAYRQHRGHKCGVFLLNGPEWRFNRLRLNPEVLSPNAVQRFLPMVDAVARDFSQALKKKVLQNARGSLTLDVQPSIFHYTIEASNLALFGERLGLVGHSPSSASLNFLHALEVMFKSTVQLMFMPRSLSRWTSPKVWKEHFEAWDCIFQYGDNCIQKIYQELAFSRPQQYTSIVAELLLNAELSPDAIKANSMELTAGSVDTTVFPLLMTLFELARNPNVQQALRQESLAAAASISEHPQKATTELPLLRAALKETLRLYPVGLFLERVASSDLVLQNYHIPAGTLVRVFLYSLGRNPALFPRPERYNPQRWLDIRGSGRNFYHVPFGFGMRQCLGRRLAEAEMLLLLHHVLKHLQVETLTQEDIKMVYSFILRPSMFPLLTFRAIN
In words: Inhibition of human CYP11B1 expressed in hamster V79MZh cells using [1,2-3H]-11-deoxycorticosterone as substrate. Format: cell-based. The gist of the method: as §1

For orientation: half-life means the time needed for the level to fall by half in the phase considered. A higher half-life goes with slow decline. A word on the IC50: it is the concentration that gives 50% inhibition. For the molecule `Cc1cncc(Cc2ccc(-c3ccccc3)nc2)c1`, the half-life at 1 µM in data set [1] is > 2.5 h. Further, the IC50 on Cytochrome P450 2A6 worked out at 106000 nM; in data set [2] it was 33 nM; in data set [3], 2 nM. For the same molecule, the Ratio IC50 in the data set filed under Homo sapiens stood at 15.1.
